Assay [1] deals with Adenosine receptor A2a (Homo sapiens) (UniProt P29274). Briefly: Displacement of [3H]CGS-21680 from human adenosine A2A receptor expressed in HEK293 cells at 10 uM. The format is cell-based. In outline:
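Human A2A AR HEK-293 membranes (20 μg/tube) with [3H]CGS21680 in 50 mM Tris-HCl pH 7.4 with 10 mM MgCl2, 60 min at 25 °C; nonspecific binding with 10 μM NECA; GF/B filtration.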
(In general: In a radioligand displacement assay an active substance lowers the binding of a labelled ligand.)

Assay [2] deals with T1, Adenosine receptor A3 (Homo sapiens) (UniProt P0DMS8).
T1 sequence (whole entry): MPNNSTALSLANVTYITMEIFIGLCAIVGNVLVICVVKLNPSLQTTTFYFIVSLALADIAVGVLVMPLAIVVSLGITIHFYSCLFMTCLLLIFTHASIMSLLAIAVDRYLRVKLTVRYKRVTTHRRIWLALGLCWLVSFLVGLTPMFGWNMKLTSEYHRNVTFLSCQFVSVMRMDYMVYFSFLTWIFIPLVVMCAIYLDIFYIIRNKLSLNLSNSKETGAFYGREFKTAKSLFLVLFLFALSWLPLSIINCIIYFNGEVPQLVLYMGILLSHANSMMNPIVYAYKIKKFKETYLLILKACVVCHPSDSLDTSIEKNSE
Put plainly: Displacement of [125I]I-AB-MECA from human adenosine A3 receptor expressed in CHO cells at 10 uM. It counts as cell-based. In outline:
(§1)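 Membranes (20 μg protein) from CHO cells stably expressing human or rat A3 AR were incubated with 0.5 nM [125I]I-AB-MECA and increasing ligand concentrations in 50 mM Tris-HCl pH 7.4 with 10 mM MgCl2 for 60 min at 25 °C. Nonspecific binding was set with 10 μM NECA. Filtration through GF/B, washed ×3 with ice-cold buffer, γ-counting.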

In assay [3] the target is T1, Adenosine receptor A3 (Homo sapiens). Put plainly: Antagonist activity at human adenosine A3 receptor expressed in CHO cells assessed as inhibition of forskolin-stimulated cAMP production at 10 uM relative to (2S,3S,4R,5R)-5-(6-(3-iodobenzylamino)-9H-purin-9-yl)-3,4-dihydroxy-N-methyl-tetrahydrothiophene-2-carboxamide. It counts as functional, cell-based. Set-up: scale not given: the % may be the effect or the level left. The gist of the method:
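CHO cells stably expressing human A3 AR; forskolin-stimulated cAMP production measured with test compound at 10 μM; response given as mean percentage of a full A3 agonist's effect, n = 1–3.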
For orientation: cAMP levels reflect the balance of adenylyl cyclase and phosphodiesterase activity.

Assay [4] concerns the target T2, Adenosine receptor A1 (Homo sapiens) (UniProt P30542).
T2 sequence (whole entry): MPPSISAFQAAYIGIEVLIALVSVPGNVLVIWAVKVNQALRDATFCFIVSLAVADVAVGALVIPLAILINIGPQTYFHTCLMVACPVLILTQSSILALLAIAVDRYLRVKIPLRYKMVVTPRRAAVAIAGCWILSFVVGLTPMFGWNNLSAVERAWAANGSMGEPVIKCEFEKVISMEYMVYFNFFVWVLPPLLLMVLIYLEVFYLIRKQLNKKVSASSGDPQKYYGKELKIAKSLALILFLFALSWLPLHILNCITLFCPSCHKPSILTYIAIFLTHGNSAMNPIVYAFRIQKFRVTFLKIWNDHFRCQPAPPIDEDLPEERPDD
Briefly: Displacement of [3H]CCPA from human adenosine A1 receptor expressed in CHO cells at 10 uM. It counts as cell-based. In outline:
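Human A1 AR CHO membranes (40 μg/tube) were incubated with 1 nM [3H]CCPA in 50 mM Tris-HCl pH 7.4 with 10 mM MgCl2 for 60 min at 25 °C; 10 μM NECA defined nonspecific binding; GF/B filtration.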

Assay [5] addresses T3, Adenosine receptor A3 (Rattus norvegicus, UniProt P28647).
T3 sequence (P28647 whole entry): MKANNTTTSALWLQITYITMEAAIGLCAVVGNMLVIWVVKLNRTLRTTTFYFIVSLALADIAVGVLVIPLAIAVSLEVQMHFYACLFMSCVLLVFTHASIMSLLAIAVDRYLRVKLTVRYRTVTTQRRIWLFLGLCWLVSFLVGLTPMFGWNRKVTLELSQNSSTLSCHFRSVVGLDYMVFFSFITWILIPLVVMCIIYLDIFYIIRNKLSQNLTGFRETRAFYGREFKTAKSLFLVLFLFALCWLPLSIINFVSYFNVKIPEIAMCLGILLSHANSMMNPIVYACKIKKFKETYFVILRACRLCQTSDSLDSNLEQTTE
Put plainly: Displacement of [125I]I-AB-MECA from rat adenosine A3 receptor expressed in CHO cells. The format is cell-based.

The next assay concerns the target T4, Adenosine receptor A1 (Homo sapiens, UniProt P30542).
T4 sequence (P30542 whole entry): T2 sequence (whole entry)
Put plainly: Displacement of [3H]CCPA from human adenosine A1 receptor expressed in CHO cells. It counts as cell-based.

Assay [6] concerns the target T5, Adenosine receptor A3 (Rattus norvegicus) (UniProt P28647).
T5 sequence (whole entry): T3 sequence (P28647 whole entry)
Put plainly: Displacement of [125I]I-AB-MECA from rat adenosine A3 receptor expressed in CHO cells at 10 uM. It counts as cell-based. The gist of the method:
as §1

The target in assay [7] is T6, Adenosine receptor A3 (Homo sapiens, UniProt P0DMS8).
T6 sequence (P0DMS8 whole entry): T1 sequence (whole entry)
Briefly: Displacement of [125I]I-AB-MECA from human adenosine A3 receptor expressed in CHO cells. The format is cell-based.

Assay [8] has as its target T7, Adenosine receptor A2b (Homo sapiens) (UniProt P29275).
T7 sequence (whole entry): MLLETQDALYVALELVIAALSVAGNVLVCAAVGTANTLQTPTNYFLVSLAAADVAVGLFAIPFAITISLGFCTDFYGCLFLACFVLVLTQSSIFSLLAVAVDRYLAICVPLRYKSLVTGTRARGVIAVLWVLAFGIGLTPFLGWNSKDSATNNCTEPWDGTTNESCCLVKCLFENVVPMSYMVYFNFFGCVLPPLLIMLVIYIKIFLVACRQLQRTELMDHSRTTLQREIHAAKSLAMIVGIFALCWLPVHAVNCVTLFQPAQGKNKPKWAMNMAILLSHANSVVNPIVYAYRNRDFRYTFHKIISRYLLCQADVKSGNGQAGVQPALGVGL
Put plainly: Antagonist activity at human adenosine A2B receptor by cAMP assay. It counts as functional.

Assay [9] concerns the target T7, Adenosine receptor A2b (Homo sapiens). Put plainly: Agonist activity at human adenosine A2B receptor by cAMP assay. It counts as functional.

Activity calls are given as the source filed them. The rule behind the calls is not given here. Some results are limits rather than exact numbers.

What is called inhibition is the drop in the measured response relative to a control, in per cent. In general, Ki refers to a dissociation constant, usually derived from enzyme kinetics or from competition with a known ligand.

Adenosine receptor A2a (Homo sapiens), sequence (P29274 whole entry): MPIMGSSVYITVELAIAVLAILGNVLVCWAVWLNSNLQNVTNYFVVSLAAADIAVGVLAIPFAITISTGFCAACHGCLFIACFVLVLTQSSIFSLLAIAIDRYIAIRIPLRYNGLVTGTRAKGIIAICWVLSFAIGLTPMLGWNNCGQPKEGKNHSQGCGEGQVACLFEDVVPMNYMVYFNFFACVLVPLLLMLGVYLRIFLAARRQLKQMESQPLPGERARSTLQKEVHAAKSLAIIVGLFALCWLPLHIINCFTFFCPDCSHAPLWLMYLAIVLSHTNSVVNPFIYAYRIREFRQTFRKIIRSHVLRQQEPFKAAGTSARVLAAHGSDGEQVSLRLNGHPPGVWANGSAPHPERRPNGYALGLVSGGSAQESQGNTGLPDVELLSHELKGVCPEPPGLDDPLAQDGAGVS

With `O[C@H]1[C@@H](O)CS[C@@H]1n1cnc2c(NCc3cccc(I)c3)nc(Cl)nc21`, the inhibition in [1] is -0.95%; in [2], 18.4%; in [4], -8%. Moreover, in assay [3], the Activity is less than 10%.

Regarding `O[C@@H]1[C@H](O)CS[C@H]1n1cnc2c(NCc3cccc(Br)c3)ncnc21`, the Activity in assay [3] was less than 10%. The same compound displayed a Ki at Adenosine receptor A3 [5] of 6.3 nM.

Turning to `CNc1ncnc2c1ncn2[C@@H]1SC[C@@H](O)[C@H]1O`, the inhibition in assay [1] came out at 22%; in assay [6], 28%. Also, the Ki amounted to 1070 nM on Adenosine receptor A1 and 4.8 nM on Adenosine receptor A3 [7]. Further, in assay [3], the Activity was less than 10%.

As for `O[C@@H]1[C@H](O)CS[C@H]1n1cnc2c(NCc3cccc(F)c3)ncnc21`, the Activity in assay [3] was less than 10%. The same compound gave a Ki on Adenosine receptor A3 [5] of 98 nM.

Regarding `CNc1nc(Cl)nc2c1ncn2[C@@H]1SC[C@@H](O)[C@H]1O`, the Activity in [3] was less than 10%.

Turning to `O[C@@H]1[C@H](O)CS[C@H]1n1cnc2c(NCc3cccc(Cl)c3)nc(Cl)nc21`, the Activity in [3] is less than 10%.

In the case of `O[C@@H]1[C@H](O)CS[C@H]1n1cnc2c(NCc3cccc(I)c3)ncnc21`, in assay [3], the Activity is less than 10%.

Consider `O[C@@H]1[C@H](O)CS[C@H]1n1cnc2c(NCc3cccc(Cl)c3)ncnc21`, for which, in assay [3], the Activity was less than 10%. On Adenosine receptor A3 [5], this compound returned a Ki of 17 nM.

For `O[C@@H]1[C@H](O)CS[C@H]1n1cnc2c(NCc3cccc(Br)c3)nc(Cl)nc21`, the Activity in assay [3] was less than 10%.

Consider `O[C@H]1[C@@H](O)CS[C@@H]1n1cnc2c(NCc3cccc(Br)c3)nc(Cl)nc21`, for which the inhibition in assay [1] worked out at 45.7%; in assay [2] it was 12.6%; in assay [4], 6.1%. In addition, in assay [3], the Activity was less than 10%.

Take `O[C@@H]1[C@H](O)CS[C@H]1n1cnc2c(NCc3cccc(F)c3)nc(Cl)nc21`: the Activity in [3] is less than 10%.

As for `CNC(=O)[C@H]1S[C@@H](n2cnc3c(NCc4cccc(I)c4)ncnc32)[C@H](O)[C@@H]1O`, the Ki amounted to 17.3 nM at Adenosine receptor A1, 0.25 nM at Adenosine receptor A3 [7] and 1.86 nM on Adenosine receptor A3 [5]. In [3], the outcome was Active.

As for `O[C@@H]1[C@H](O)CS[C@H]1n1cnc2c(NCc3cccc(I)c3)nc(Cl)nc21`, the result in assay [8] and in [9] was inactive. Besides, in assay [3], the Activity is less than 10%.

(Values after ChEMBL document CHEMBL1140153, “Structure-activity relationships of truncated D- and l-4'-thioadenosine derivatives as species-independent A3 adenosine receptor antagonists” (J Med Chem, 2008).)
